Assay results taken from ChEMBL document CHEMBL1687888, “Synthesis, hypoxia-selective cytotoxicity of new 3-amino-1,2,4-benzotriazine-1,4-dioxide derivatives” (Eur J Med Chem, 2011).
pIC50: −log10 of the molar value. Active and inactive are the calls of the source. The calls are words filed in the database; no cut-off is given here.

Columns and labels:
SMMC-7721 [1] = test: Cytotoxicity against human SMMC7721 cells for 72 hrs under normoxic condition by MTT assay; type: functional, cell-based; settings: SMMC-7721, 72 h
Outline: (§1)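 RPMI-1640 with heat-inactivated 10% FBS plus penicillin/streptomycin; hypoxia 3% O2, 5% CO2 or normoxia 20% O2, 5% CO2, 37 °C. Compounds dissolved in DMSO at 10.0 mg/mL (stock), then diluted; cells seeded 5×10³ per well. Viability read by MTT kit; IC50 taken as concentration giving 50% absorbance inhibition versus control cells.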

A549 [2] = test: Cytotoxicity against human A549 cells for 72 hrs under hypoxic condition by MTT assay; type: functional, cell-based; settings: A549, 72 h; outline: as §1
A549 [3] = test: Cytotoxicity against human A549 cells for 72 hrs under normoxic condition by MTT assay; type: functional, cell-based; settings: A549, 72 h; outline: as §1
KB [4] = test: Cytotoxicity against human KB cells for 72 hrs under normoxic condition by MTT assay; type: functional, cell-based; outline: as §1
PC-3 [5] = test: Cytotoxicity against human PC3 cells for 72 hrs under hypoxic condition by MTT assay; type: functional, cell-based; settings: PC-3, 72 h; outline: as §1
SMMC-7721 [6] = test: Cytotoxicity against human SMMC7721 cells for 72 hrs under hypoxic condition by MTT assay; type: functional, cell-based; settings: SMMC-7721, 72 h; outline: as §1
KB [7] = test: Cytotoxicity against human KB cells for 72 hrs under hypoxic condition by MTT assay; type: functional, cell-based; outline: as §1
K562 [8] = test: Cytotoxicity against human K562 cells for 72 hrs under hypoxic condition by MTT assay; type: functional, cell-based; settings: K562, 72 h; outline: as §1
PC-3 [9] = test: Cytotoxicity against human PC3 cells for 72 hrs under normoxic condition by MTT assay; type: functional, cell-based; settings: PC-3, 72 h; outline: as §1
K562 [10] = test: Cytotoxicity against human K562 cells for 72 hrs under normoxic condition by MTT assay; type: functional, cell-based; settings: K562, 72 h; outline: as §1
K562 [11] = test: Induction of apoptosis in human K562 cells under hypoxic condition assessed as decrease in PARP level at 10 uM for 48 hrs by Western blotting; type: functional, cell-based
Outline: (§2)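 K562 treated 48 h under hypoxia (3% O2) or normoxia (20% O2), 5% CO2, 37 °C. Lysis buffer: 150 mM NaCl, 50 mM Tris-HCl pH 8.0, 2 mM EGTA, 2 mM EDTA, 25 mM NaF, 25 mM β-glycerophosphate, 0.2% Triton X-100, 0.3% NP-40, 0.1 mM PMSF. Extracts immunoblotted for procaspase-3, cleaved caspase-3, PARP and XIAP.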

K562 [12] = test: Induction of apoptosis in human K562 cells under hypoxic condition assessed as caspase-3 cleavage at 10 uM for 48 hrs by Western blotting; type: functional, cell-based; outline: as §2
K562 [13] = test: Induction of apoptosis in human K562 cells under normoxic condition assessed as DNA fragmentation at 10 uM for 48 hrs using propidium iodide by flow cytometry; type: functional, cell-based
Outline: (§3)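 K562 held under hypoxia (3% O2, 5% CO2) or normoxia (20% O2, 5% CO2) at 37 °C, treated 48 h. Cells washed in PBS, fixed in 75% ethanol at −20 °C overnight, RNase-treated 30 min at 37 °C, PI-stained 30 min at room temperature in the dark. DNA content and apoptotic fraction read by flow cytometry.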

K562 [14] = test: Induction of apoptosis in human K562 cells under hypoxic condition assessed as decrease in XIAP level at 10 uM for 48 hrs by Western blotting
K562 [15] = test: Induction of apoptosis in human K562 cells under hypoxic condition assessed as decrease in procaspase-3 level at 10 uM for 48 hrs by Western blotting
K562 [16] = test: Induction of apoptosis in human K562 cells under hypoxic condition assessed as accumulation at Sub-G1 phase at 10 uM for 48 hrs using propidium iodide by flow cytometry (reference value: 13.03%); type: functional
K562 [17] = test: Induction of apoptosis in human K562 cells under normoxic condition assessed as accumulation at Sub-G1 phase at 10 uM for 48 hrs using propidium iodide by flow cytometry (reference value: 5.27%); type: functional
K562 [18] = test: Induction of apoptosis in human K562 cells under hypoxic condition assessed as decrease in PARP level at 10 uM for 48 hrs by Western blotting
K562 [19] = test: Induction of apoptosis in human K562 cells under hypoxic condition assessed as decrease in procaspase-3 level at 10 uM for 48 hrs by Western blotting; type: functional, cell-based; outline: as §2
K562 [20] = test: Induction of apoptosis in human K562 cells under hypoxic condition assessed as DNA fragmentation at 10 uM for 48 hrs using propidium iodide by flow cytometry; type: functional, cell-based; outline: as §3
K562 [21] = test: Induction of apoptosis in human K562 cells under hypoxic condition assessed as decrease in XIAP level at 10 uM for 48 hrs by Western blotting; type: functional, cell-based; outline: as §2

Structure (SMILES) | pIC50 (SMMC-7721 [1]) | pIC50 (A549 [2]) | pIC50 (A549 [3]) | pIC50 (KB [4]) | pIC50 (PC-3 [5]) | pIC50 (SMMC-7721 [6]) | pIC50 (KB [7]) | pIC50 (K562 [8]) | pIC50 (PC-3 [9]) | pIC50 (K562 [10]) | also measured
[O-][n+]1nc(NCOCc2ccccc2)[n+]([O-])c2ccccc21 | 4.70 | 5.38 | 4.97 | 5.24 | 4.93 | 5.32 | 4.91 | 5.33 | 4.87 | 4.79 | –
COc1ccc2c(c1)[n+]([O-])nc(NCOC(C)c1ccccc1)[n+]2[O-] (stereo not drawn) | 5.09 | 6.66 | 5.50 | 6.66 | < 4.00 | 6.13 | 4.91 | 6.60 | 5.38 | 5.17 | –
O=[N+]([O-])c1cccc(COCNc2n[n+]([O-])c3ccccc3[n+]2[O-])c1 | 5.07 | 5.46 | 5.54 | 6.24 | < 4.00 | 6.28 | 4.78 | 6.19 | 5.51 | 5.25 | –
CCCCCOCNc1n[n+]([O-])c2ccccc2[n+]1[O-] | 4.77 | 5.54 | 5.19 | 5.91 | 5.07 | 5.52 | 4.40 | 5.48 | 5.04 | 4.84 | –
[O-][n+]1nc(NCOC2CCCCC2)[n+]([O-])c2ccccc21 | 4.55 | 5.92 | 5.29 | 5.36 | 5.18 | 5.38 | 4.66 | 5.31 | 5.49 | 4.97 | –
CC(C)CCOCNc1n[n+]([O-])c2ccccc2[n+]1[O-] | 4.80 | 5.68 | 5.14 | 5.52 | 5.12 | 5.54 | 5.28 | 5.23 | 4.96 | 4.88 | –
[O-][n+]1nc(NCOCc2ccc(Cl)cc2)[n+]([O-])c2ccccc21 | 4.84 | 5.66 | 5.83 | 5.89 | 5.29 | 6.09 | 5.08 | 5.73 | 5.24 | 5.49 | –
CCCCCCCOCNc1n[n+]([O-])c2ccccc2[n+]1[O-] | 5.15 | 5.46 | 5.58 | 5.60 | 6.41 | 5.51 | 4.85 | 5.21 | 5.92 | 5.53 | –
CCCOCNc1n[n+]([O-])c2ccccc2[n+]1[O-] | 4.71 | 5.43 | 5.13 | 5.71 | 5.13 | 5.26 | 4.99 | 5.41 | 4.85 | 4.75 | –
COCNc1n[n+]([O-])c2ccccc2[n+]1[O-] | 5.18 | 5.56 | 5.13 | 5.80 | 5.37 | 5.61 | 5.04 | 5.42 | 5.12 | 5.11 | –
Nc1n[n+]([O-])c2ccccc2[n+]1[O-] [TIRAPAZAMINE] | 4.48 | 5.71 | 5.13 | 5.20 | 5.93 | 5.32 | 4.73 | 5.74 | 4.68 | 4.71 | –
[O-][n+]1nc(NCOCc2ccc(C(F)(F)F)cc2)[n+]([O-])c2ccccc21 | 5.02 | 5.37 | 5.07 | 6.41 | 5.03 | 6.11 | 4.70 | 5.91 | 5.12 | 4.74 | Activity (K562 [11]): Active; Activity (K562 [12]): Active; Activity (K562 [13]): Active; Activity (K562 [14]): Active; Activity (K562 [15]): Active; Activity (K562 [16]): 32.11%; Activity (K562 [17]): 9.5%; Activity (K562 [18]): Active; Activity (K562 [19]): Active; Activity (K562 [20]): Active; Activity (K562 [21]): Active
CCCCOCNc1n[n+]([O-])c2ccccc2[n+]1[O-] | 4.68 | 5.63 | 5.20 | 5.76 | 5.22 | 5.40 | 4.82 | 5.49 | 4.83 | 4.75 | –
COc1ccc(COCNc2n[n+]([O-])c3ccccc3[n+]2[O-])cc1 | 4.66 | 5.48 | 5.12 | 5.39 | 4.28 | 5.94 | 4.85 | 6.18 | 4.84 | 4.70 | Activity (K562 [11]): Active; Activity (K562 [12]): Active; Activity (K562 [13]): Active; Activity (K562 [14]): Active; Activity (K562 [15]): Active; Activity (K562 [16]): 54.24%; Activity (K562 [17]): 14.95%; Activity (K562 [18]): Active; Activity (K562 [19]): Active; Activity (K562 [20]): Active; Activity (K562 [21]): Active
COc1ccc2c(c1)[n+]([O-])nc(NCOCc1ccccc1)[n+]2[O-] | 4.67 | 5.35 | 5.60 | 5.62 | 4.05 | 5.92 | 4.74 | 6.62 | 5.07 | 4.56 | –
CCOCNc1n[n+]([O-])c2ccccc2[n+]1[O-] | 4.57 | 5.39 | 4.98 | 5.55 | 5.13 | 5.37 | 4.65 | 5.30 | 4.80 | 4.81 | Activity (K562 [11]): Active; Activity (K562 [12]): Active; Activity (K562 [13]): Active; Activity (K562 [14]): Active; Activity (K562 [15]): Active; Activity (K562 [16]): 33.07%; Activity (K562 [17]): 14.13%; Activity (K562 [18]): Active; Activity (K562 [19]): Active; Activity (K562 [20]): Active; Activity (K562 [21]): Active
CCCOCNc1n[n+]([O-])c2cc(OC)ccc2[n+]1[O-] | 5.54 | 5.60 | 5.55 | 5.49 | 4.97 | 5.97 | 4.92 | 5.45 | 5.18 | 5.37 | –
CCCCCOCNc1n[n+]([O-])c2cc(OC)ccc2[n+]1[O-] | 4.89 | 5.60 | 5.30 | 5.55 | 4.51 | 6.26 | 4.77 | 6.35 | 5.44 | 5.15 | –
CC(OCNc1n[n+]([O-])c2ccccc2[n+]1[O-])c1ccccc1 (stereo not drawn) | 4.89 | 5.55 | 5.57 | 5.60 | 4.97 | 5.61 | 4.85 | 5.65 | 5.22 | 5.06 | –
